Assay results from publication PMC12207910 (European journal of pharmaceutical sciences : official …, 2024).
≈ marks a conversion by molar mass, not a printed value. Entries after “also recorded” stand apart in the source; their conditions may differ. Read-outs that look alike come from different tables or passages of the source. Non-standard residues stand in square brackets, D forms with d. Residues, ends and D or L forms follow the SMILES beside them. Dip = N[C@H](C(=O)O)C(c1ccccc1)c1ccccc1

Columns and labels:
C. krusii (ATCC 6258) = assay: organism not typed; details: read-out: MIC C. krusii (ATCC 6258)
C. albicans (ATCC 60193) [1] = assay: Kill kinetics assay; assay type: cell-based; details: for eradication of fungal cells: after 12 h
C. albicans (ATCC 10132) = assay: microbe, parasite or virus in culture; details: Candida albicans, ATCC10132, read-out: MIC C. albicans (ATCC 10132)
C. albicans (ATCC 60193) [2] = assay: microbe, parasite or virus in culture; assay type: cell-based; details: for MIC: Candida albicans
C. albicans (ATCC 60193) [3] = assay: microbe, parasite or virus in culture; details: Candida albicans, ATCC60193, read-out: MIC C. albicans (ATCC 60193)
[4] = Calcein dye leakage assay; details: mammalian mimic liposomes; after 100 min; concentration not given
Procedure, shortened: (§1)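 Calcein-loaded LUVs were used: negatively charged ones mimic bacterial membranes and zwitterionic ones mimic mammalian membranes. They were diluted in PBS to a final lipid concentration of 40 μM and mixed 1:1 with test compound at 5, 10, 20, 30 or 50 μg/mL. Fluorescence (ex 490/em 520 nm) was read every 10 min for 100 min. Leakage was expressed relative to background and Triton X-100 lysis (100%); triplicate.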

fungi = details: range over strains
in vitro [5] = details: human, cell viability
[6] = tested on: human red blood cells (hRBC); assay: Hemolytic activity; assay type: cell-based; details: concentration at which 50% hemolysis was observed
Gram-negative bacteria = details: drug-resistant Gram-negative bacteria, range over strains
[7] = tested on: Pseudomonas aeruginosa (ATCC BAA-1744), imipenem resistant; details: Imipenem resistant strain
[8] = tested on: Enterococcus faecalis (ATCC 51575), vancomycin resistant
MRSA (ATCC BAA-1556) [9] = assay type: cell-based, Methicillin-resistant staphylococcus aureus
in vitro [10] = details: human, cell viability; remark: listed apart in the source
[11] = tested on: Staphylococcus pneumoniae (ATCC 700677), multi-drug resistant; details: Multi-drug resistant (Penicillin, Tetracycline, and Erythromycin)
[12] = tested on: Escherichia coli (ATCC BAA-2452), NDM-1
[13] = tested on: Clostridium difficile (NAP1/027); details: Reduced susceptibility to multiple antibiotics
E. coli (ATCC BAA-2452) [14] = assay: Kill kinetics assay; assay type: cell-based, Escherichia coli
in vitro [15] = details: human
[16] = tested on: E. coli (ATCC BAA-2452) biofilm; assay: Antibiofilm activity, XTT assay; assay type: cell-based, Escherichia coli
Procedure, shortened: (§2)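 Bacterial suspensions at 5×10^5 CFU/mL in MH broth were grown 24 h at 37 °C to form biofilms, then washed twice with PBS. […] Biofilms were rewashed, then given XTT plus phenazine methosulfate for 1 h in the dark at 37 °C, and A492 was read. Percentage decrease versus untreated wells; triplicate, run twice.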

[17] = tested on: human skin fibroblast cell (HeKa); details: 24 h, 100 μg/mL
[18] = tested on: Enterococcus faecalis (ATCC 29212)
[19] = tested on: C. albicans (ATCC 60193) biofilm; assay: Antibiofilm activity, XTT assay; assay type: cell-based
Procedure, shortened: (§3)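 Fungal biofilms came from suspensions at 2×10^7 CFU/mL in RPMI medium grown 24 h at 35 °C, then washed twice with PBS. […] After washing, XTT with phenazine methosulfate was added for 1 h in the dark at 37 °C, and absorbance was read at 492 nm. Percentage decrease versus untreated wells; triplicate, replicated twice.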

A. fumigatus (Af-293) [20] = assay: microbe, parasite or virus in culture; assay type: cell-based, Aspergillus fumigatus
[21] = tested on: E. coli (ATCC 25922) and E. coli (ATCC BAA-2452); assay: Resistance development study, repeated exposure; assay type: cell-based; details: E. coli strains; 18 exposures
MRSA (ATCC BAA-1556) [22] = assay: Kill kinetics assay; assay type: cell-based, Methicillin-resistant staphylococcus aureus
in vitro [23] = details: human, cell viability; remark: listed apart in the source
E. coli (ATCC BAA-2452) [24] = assay type: cell-based, Escherichia coli
[25] = tested on: MRSA (ATCC BAA-1556) biofilm; assay: Antibiofilm activity, XTT assay; assay type: cell-based, Methicillin-resistant staphylococcus aureus
Procedure, shortened: as §2

[26] = tested on: Acinetobacter baumannii (ATCC BAA1605), ciprofloxacin resistant; details: Ciprofloxacin resistant strain
in vitro [27] = details: human; remark: listed apart in the source
A. fumigatus (Af-293) [28] = assay: Kill kinetics assay; assay type: cell-based, Aspergillus fumigatus; details: after 12 h
[29] = Calcein dye leakage assay; details: bacterial mimic liposomes; for calcein dye leakage: 5 μg/mL
Procedure, shortened: as §1

[30] = tested on: Clostridium difficile (ATCC 700057)
[31] = tested on: A. fumigatus (Af-293) biofilm; assay: Antibiofilm activity, XTT assay; assay type: cell-based, Aspergillus fumigatus
Procedure, shortened: as §3

**Q.** What does the source list for OC(Cn1cncn1)(Cn1cncn1)c1ccc(F)cc1F [Fluconazole]?
**A.** MIC (C. krusii (ATCC 6258)): 0.7 µg/mL (≈ 2.29 µM); fungicidal effect in kill kinetics (C. albicans (ATCC 60193) [1]; MIC and 4×MIC, compared to 3b and 4b): mild fungicidal effect; MIC (C. albicans (ATCC 10132)): 0.7 µg/mL (≈ 2.29 µM); MIC (C. albicans (ATCC 60193) [2]; ATCC60193, read-out: MIC CaCl2): 1.5 µg/mL (≈ 4.9 µM); MIC (C. albicans (ATCC 60193) [2]; ATCC60193, read-out: MIC Control): 1.5 µg/mL (≈ 4.9 µM); MIC (C. albicans (ATCC 60193) [2]; ATCC60193, read-out: MIC FBS (25%)): 1.5 µg/mL (≈ 4.9 µM); MIC (C. albicans (ATCC 60193) [2]; ATCC60193, read-out: MIC KCl): 1.5 µg/mL (≈ 4.9 µM); MIC (C. albicans (ATCC 60193) [2]; ATCC60193, read-out: MIC MgCl2): 1.5 µg/mL (≈ 4.9 µM); MIC (C. albicans (ATCC 60193) [2]; ATCC60193, read-out: MIC NH4Cl): 1.5 µg/mL (≈ 4.9 µM); MIC (C. albicans (ATCC 60193) [2]; ATCC60193, read-out: MIC NaCl): 1.5 µg/mL (≈ 4.9 µM); MIC (C. albicans (ATCC 60193) [3]): 1.5 µg/mL (≈ 4.9 µM)

**Q.** What does the source list for N=C(N)NCCC[C@@H]1NC(=O)[C@H](CCCNC(=N)N)NC(=O)[C@H](CCCNC(=N)N)NC(=O)[C@H](C(c2ccccc2)c2ccccc2)NC(=O)[C@H](Cc2c[nH]c3ccccc23)NC(=O)[C@H](C(c2ccccc2)c2ccccc2)NC(=O)[C@H](CCCNC(=N)N)NC1=O [3b, c[Arg-Arg-Arg-Arg-Dip-Trp-Dip]] (cyclo(RRRR[Dip]W[Dip]))?
**A.** calcein dye leakage [4]: 14.11%; MIC (fungi): 3.1 to 12.5 µg/mL; viability at 24 h, 100 μg/mL (in vitro [5]): > 70%; HC50 [6]: 230 µg/mL; MIC (Gram-negative bacteria): 12.5 to 25 µg/mL; MIC Pseudomonas aeruginosa (ATCC BAA-1744) [7]: 12.5 µg/mL (≈ 9.94 µM); MIC Enterococcus faecalis (ATCC 51575) [8]: 12.5 µg/mL (≈ 9.94 µM); MIC CaCl2 (MRSA (ATCC BAA-1556) [9]): 1.5 µg/mL (≈ 1.19 µM); MIC Control (MRSA (ATCC BAA-1556) [9]): 1.5 µg/mL (≈ 1.19 µM); MIC KCl (MRSA (ATCC BAA-1556) [9]): 3.1 µg/mL (≈ 2.47 µM); MIC MgCl2 (MRSA (ATCC BAA-1556) [9]): 3.1 µg/mL (≈ 2.47 µM); MIC NH4Cl (MRSA (ATCC BAA-1556) [9]): 1.5 µg/mL (≈ 1.19 µM); MIC NaCl (MRSA (ATCC BAA-1556) [9]): 3.1 µg/mL (≈ 2.47 µM); viability at 24 h, 100 μg/mL (in vitro [10]): > 70%; MIC Staphylococcus pneumoniae (ATCC 700677) [11]: 12.5 µg/mL (≈ 9.94 µM); MIC Escherichia coli (ATCC BAA-2452) [12]: 12.5 µg/mL (≈ 9.94 µM); MIC Clostridium difficile (NAP1/027) [13]: 6.2 µg/mL (≈ 4.93 µM); time to completely halt growth of nearly all cells (E. coli (ATCC BAA-2452) [14]; at 4× the MIC): 2 h; time to completely halt growth of nearly all cells (E. coli (ATCC BAA-2452) [14]; at MIC): 4 h; viability at 24 h, 50 μg/mL (in vitro [15]): 81 to 89%; viability at 24 h, 100 μg/mL (in vitro [15]): > 70%; viability at 24 h, 250 μg/mL (in vitro [15]): > 50%; reduction in biofilm mass ([16]; at 2× the MIC): 60–65%; reduction in biofilm mass ([16]; at MIC): 40–45%; eradication of fungal cells (C. albicans (ATCC 60193) [1]; at 4× the MIC): near-complete eradication; eradication of fungal cells (C. albicans (ATCC 60193) [1]; at MIC): Complete eradication was not achieved; cell viability [17]: > 60%; MIC Enterococcus faecalis (ATCC 29212) [18]: 12.5 µg/mL (≈ 9.94 µM); decrease in biofilm mass ([19]; at 2× the MIC): 60–62%; decrease in biofilm mass ([19]; at MIC): 31–39%; MIC MgCl2 (A. fumigatus (Af-293) [20]; A. fumigatus (Af-293), MgCl2 1 mM): 12.5 µg/mL (≈ 9.94 µM); MIC NaCl (A. fumigatus (Af-293) [20]; A. fumigatus (Af-293), NaCl 150 mM): 12.5 µg/mL (≈ 9.94 µM); MIC FBS (25%) (A. fumigatus (Af-293) [20]; A. fumigatus (Af-293), fetal bovine serum 25%): 12.5 µg/mL (≈ 9.94 µM); MIC CaCl2 (A. fumigatus (Af-293) [20]; Af-293): 6.2 µg/mL (≈ 4.93 µM); MIC Control (A. fumigatus (Af-293) [20]; Af-293): 6.2 µg/mL (≈ 4.93 µM); MIC KCl (A. fumigatus (Af-293) [20]; Af-293): 6.2 µg/mL (≈ 4.93 µM); MIC NH4Cl (A. fumigatus (Af-293) [20]; Af-293): 6.2 µg/mL (≈ 4.93 µM); change in MIC after repeated exposure (resistance development) [21]: no signs of resistance development; also recorded: negligible changes in the MIC values; time to virtually eliminate all bacterial cells (MRSA (ATCC BAA-1556) [22]; at 4× the MIC): 1 to 2 h; time to virtually eliminate all bacterial cells (MRSA (ATCC BAA-1556) [22]; at MIC): 3 to 4 h; viability at 24 h, 100 μg/mL (in vitro [23]): > 70%; MIC NaCl (E. coli (ATCC BAA-2452) [24]; ATCC BAA-2452): 25 µg/mL (≈ 19.9 µM); MIC CaCl2 (E. coli (ATCC BAA-2452) [24]; E. coli (ATCC BAA-2452), CaCl2 2 mM): 12.5 µg/mL (≈ 9.94 µM); MIC KCl (E. coli (ATCC BAA-2452) [24]; E. coli (ATCC BAA-2452), KCl […]): 12.5 µg/mL (≈ 9.94 µM); MIC Control (E. coli (ATCC BAA-2452) [24]; E. coli (ATCC BAA-2452), MH media without salt ions or serum): 12.5 µg/mL; MIC MgCl2 (E. coli (ATCC BAA-2452) [24]; E. coli (ATCC BAA-2452), MgCl2 1 mM): 12.5 µg/mL (≈ 9.94 µM); MIC NH4Cl (E. coli (ATCC BAA-2452) [24]; E. coli (ATCC BAA-2452), NH4Cl 6 mM): 12.5 µg/mL (≈ 9.94 µM); reduction in biofilm mass ([25]; at 2× the MIC): 60–65%; reduction in biofilm mass ([25]; at MIC, vs untreated control): 40–45%; MIC Acinetobacter baumannii (ATCC BAA1605) [26]: 12.5 µg/mL (≈ 9.94 µM); remaining at 0.5 h, 75 μM (in vitro [27]; human plasma): ~82.4%; remaining at 12 h, 75 μM (in vitro [27]; human plasma): ~52.3%; remaining at 24 h, 75 μM (in vitro [27]; human plasma): ~44.9%; half-life at 75 μM (in vitro [27]; plasma): 13 h; eradication of fungal cells (A. fumigatus (Af-293) [28]; at 4× the MIC): near-complete eradication; eradication of fungal cells (A. fumigatus (Af-293) [28]; at MIC): Complete eradication was not achieved; calcein dye leakage ([29]; 40 min): approximately 20%; calcein dye leakage ([29]; 60 min): ~60%; incubation time to 100% dye leakage ([29]; 50 μg/mL): 60 min; MIC CaCl2 (C. albicans (ATCC 60193) [2]; ATCC 60193): 6.2 µg/mL (≈ 4.93 µM); MIC Control (C. albicans (ATCC 60193) [2]; ATCC 60193): 3.1 µg/mL (≈ 2.47 µM); MIC KCl (C. albicans (ATCC 60193) [2]; ATCC 60193): 3.1 µg/mL (≈ 2.47 µM); MIC MgCl2 (C. albicans (ATCC 60193) [2]; ATCC 60193): 3.1 µg/mL (≈ 2.47 µM); MIC NH4Cl (C. albicans (ATCC 60193) [2]; ATCC 60193): 6.2 µg/mL (≈ 4.93 µM); MIC NaCl (C. albicans (ATCC 60193) [2]; ATCC 60193): 3.1 µg/mL (≈ 2.47 µM); MIC Clostridium difficile (ATCC 700057) [30]: 12.5 µg/mL (≈ 9.94 µM); reduction in biofilm mass ([31]; at 2× the MIC): 49–56%; reduction in biofilm mass ([31]; at MIC): 31–36%
